Molecules are shown by their SMILES. Bounds are passed on as bounds.

One data set relates to Micrococcus luteus. Kind of data set: Antimicrobial activity against Micrococcus luteus ATCC 10240 after 24 hrs by Kirby-Bauer agar diffusion assay. Format: functional. An outline of the steps:
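Modified Kirby-Bauer well diffusion. Overnight LB cultures (18–24 h) were standardized in 0.9% saline to 0.5 McFarland and mixed into melted MHII agar at 47–50 °C, giving ~5×10³ CFU/mL. 9 mm wells received 50 µL of 2.0 mM compound in 10:1 MeOH:DMSO. Plates were incubated 24 h at 37 °C, then growth-inhibition zone diameter was measured (mm) by caliper.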
For orientation: In agar diffusion tests the substance spreads into inoculated agar from a disc or well.

In another data set the test system is PC-3. Kind of data set: Cytotoxicity against human PC3 cells. Format: cell-based.
For a further data set, the system named is MCF7. Kind of data set: Cytotoxicity against human MCF7 cells. It is filed as cell-based.
For the next data set, the system named is HeLa. Kind of data set: Cytotoxicity against human HeLa cells. It is filed as cell-based.

As for `O=C(Cc1ccccc1)N1OC2C=CC1CC2` (racemic), in the data set with Micrococcus luteus, the “diameter of the inhibition zone (DIZ)” value was “<=14 mm”. Also, the Activity entry with PC-3, with MCF7 and in the data set with HeLa was “Non-toxic” each time.
As to `Cc1cccc(N(O)[C@@H]2CCC=C[C@H]2OC(C)C)n1` (racemic), in the data set on Micrococcus luteus, the “diameter of the inhibition zone (DIZ)” value was more than 14 mm. Also, the Activity entry with PC-3, in the data set with MCF7 and in the data set with HeLa was “Non-toxic” throughout.
For `Cc1cccc(N(O)[C@@H]2C=C[C@@H](OC(C)C)CC2)n1` (racemic), in the data set with Micrococcus luteus, the “diameter of the inhibition zone (DIZ)” value is on record as more than 14 mm. Moreover, the Activity entry in the data set on PC-3, in the data set with MCF7 and with HeLa was “Non-toxic” throughout.
Turning to `CC(C)O[C@@H]1C=C[C@@H](N(O)c2ccc(Br)cn2)CC1` (relative stereo), in the data set on Micrococcus luteus, the “diameter of the inhibition zone (DIZ)” value is reported as more than 14 mm. The Activity result in the data set on PC-3, in the data set with MCF7 and with HeLa was “Non-toxic” in each case.
As for `CC1=CCCCC1N(O)c1cc(C)on1` (racemic), the “diameter of the inhibition zone (DIZ)” value in the data set on Micrococcus luteus is on record as more than 14 mm. In addition, the Activity result in the data set on PC-3, in the data set with MCF7 and in the data set with HeLa was “Non-toxic” in each case.
Consider `CO[C@@H]1C=CC[C@H]1N(O)c1ccc(Br)cn1` (racemic), for which the “diameter of the inhibition zone (DIZ)” value in the data set on Micrococcus luteus is more than 14 mm. Besides, the Activity entry in the data set on PC-3, in the data set on MCF7 and in the data set with HeLa was “Non-toxic” each time.
With `COC1C=C[C@@H](N(O)c2cc(C)on2)C1` (mixture of isomers), in the data set with Micrococcus luteus, the “diameter of the inhibition zone (DIZ)” value was more than 14 mm. Moreover, the Activity entry with PC-3, in the data set on MCF7 and with HeLa was “Non-toxic” each time.
Regarding `CO[C@@H]1C=CC[C@H]1N(O)c1ccc(Cl)cn1` (racemic), the “diameter of the inhibition zone (DIZ)” value with Micrococcus luteus was more than 14 mm. Also, the Activity entry in the data set with PC-3, with MCF7 and in the data set with HeLa was “Non-toxic” each time.
With `CC(C)OC1C=C[C@@H](N(O)c2ccc(Cl)cn2)C1` (mixture of isomers), the “diameter of the inhibition zone (DIZ)” value with Micrococcus luteus is given as more than 14 mm. The Activity entry in the data set on PC-3, in the data set with MCF7 and with HeLa was “Non-toxic” throughout.
Turning to `O=Nc1ccc(Br)cn1`, the “diameter of the inhibition zone (DIZ)” value in the data set on Micrococcus luteus is recorded as “<=14 mm”. For the same compound, the Activity entry in the data set with PC-3, in the data set on MCF7 and in the data set on HeLa was “Non-toxic” throughout.
Consider `C=C(C)C(C)(C)N(O)c1cc(C)on1`, for which the “diameter of the inhibition zone (DIZ)” value with Micrococcus luteus is more than 14 mm. In addition, the Activity result in the data set with PC-3, in the data set with MCF7 and with HeLa was “Non-toxic” each time.
Take `CO[C@@H]1C=C[C@@H](N(O)C(=O)Cc2ccccc2)CC1` (racemic): the “diameter of the inhibition zone (DIZ)” value in the data set on Micrococcus luteus is “<=14 mm”. The Activity result in the data set with PC-3, in the data set with MCF7 and with HeLa was “Non-toxic” each time.
Regarding `C=C(CN(O)c1cc(C)on1)c1ccccc1`, the “diameter of the inhibition zone (DIZ)” value in the data set on Micrococcus luteus is given as more than 14 mm. For the same compound, the Activity entry in the data set with PC-3, in the data set with MCF7 and with HeLa was “Non-toxic” in each case.
Consider `ON(c1ccc(Br)cn1)[C@@H]1CCC=C[C@H]1OCc1ccccc1` (relative stereo), for which the “diameter of the inhibition zone (DIZ)” value with Micrococcus luteus was more than 14 mm. Also, the Activity result in the data set on PC-3, with MCF7 and in the data set on HeLa was “Non-toxic” in each case.
On to `COC1C=C[C@@H](N(O)c2cccc(C)n2)C1` (mixture of isomers), for which the “diameter of the inhibition zone (DIZ)” value in the data set with Micrococcus luteus was more than 14 mm. For the same compound, the Activity entry in the data set on PC-3, with MCF7 and with HeLa was “Non-toxic” each time.
In the case of `COc1ccc(CON(Cc2ccc(C(F)(F)F)cc2)c2ccccn2)cc1`, in the data set on Micrococcus luteus, the “diameter of the inhibition zone (DIZ)” value is “<=14 mm”. Further, the Activity entry with PC-3, in the data set with MCF7 and in the data set with HeLa was “Non-toxic” in each case.
Take `CC(C)C[C@H](NC(=O)OC(C)(C)C)C(=O)NO`: the “diameter of the inhibition zone (DIZ)” value with Micrococcus luteus is listed as “<=14 mm”. Besides, the Activity entry in the data set on PC-3, in the data set on MCF7 and with HeLa was “Non-toxic” each time.
On to `Cc1cccc(N(O)[C@@H]2C=CC(OC(C)C)C2)n1` (mixture of isomers), for which, in the data set on Micrococcus luteus, the “diameter of the inhibition zone (DIZ)” value is listed as more than 14 mm. Also, the Activity entry in the data set with PC-3, with MCF7 and in the data set with HeLa was “Non-toxic” throughout.
For the compound `O[C@@H]1C=CC[C@H]1N(O)c1ccc(Br)cn1` (racemic), the “diameter of the inhibition zone (DIZ)” value in the data set on Micrococcus luteus is given as more than 14 mm. The Activity entry with PC-3, in the data set on MCF7 and in the data set on HeLa was “Non-toxic” in each case.
As for `CC(C)(C)OC1C=C[C@@H](N(O)c2ccc(Cl)cn2)C1` (mixture of isomers), the “diameter of the inhibition zone (DIZ)” value with Micrococcus luteus was more than 14 mm. Moreover, the Activity result with PC-3, in the data set with MCF7 and with HeLa was “Non-toxic” in each case.
As to `C=CCO[C@@H]1C=C[C@@H](N(O)c2ccc(Br)cn2)CC1` (racemic), the “diameter of the inhibition zone (DIZ)” value in the data set on Micrococcus luteus is more than 14 mm. Further, the Activity entry in the data set with PC-3, in the data set on MCF7 and in the data set with HeLa was “Non-toxic” each time.
Take `CC(C)(C)O[C@@H]1C=CCC[C@H]1N(O)c1ccc(Br)cn1` (racemic): the “diameter of the inhibition zone (DIZ)” value with Micrococcus luteus was more than 14 mm. The Activity result in the data set on PC-3, in the data set with MCF7 and in the data set on HeLa was “Non-toxic” in each case.
Regarding `C=C(C)C(CC/C(C)=C/CO)N(O)c1ccc(Br)cn1` (racemic), the “diameter of the inhibition zone (DIZ)” value in the data set on Micrococcus luteus is more than 14 mm. In addition, the Activity entry in the data set with PC-3, in the data set on MCF7 and with HeLa was “Non-toxic” each time.
Turning to `O=C(Cc1ccccc1)N1OC2C=CC1C2` (racemic), in the data set with Micrococcus luteus, the “diameter of the inhibition zone (DIZ)” value is given as “<=14 mm”. Besides, the Activity entry with PC-3, in the data set with MCF7 and with HeLa was “Non-toxic” each time.
In the case of `COc1ccc(CON(CCc2ccccc2)c2ccccn2)cc1`, the “diameter of the inhibition zone (DIZ)” value in the data set on Micrococcus luteus was “<=14 mm”. Moreover, the Activity entry with PC-3, in the data set with MCF7 and with HeLa was “Non-toxic” each time.
`C=C(CCC=C(C)C)C(CO)N(O)c1ccc(Br)cn1` (racemic): the “diameter of the inhibition zone (DIZ)” value in the data set on Micrococcus luteus was more than 14 mm. In addition, the Activity result with PC-3, in the data set with MCF7 and in the data set on HeLa was “Non-toxic” in each case.
On to `C=CCO[C@@H]1C=CCC[C@H]1N(O)c1ccc(Br)cn1` (racemic), for which the “diameter of the inhibition zone (DIZ)” value in the data set with Micrococcus luteus was more than 14 mm. Also, the Activity entry in the data set on PC-3, with MCF7 and with HeLa was “Non-toxic” throughout.
`Cc1cccc(N(O)[C@@H]2C=C[C@@H](OC(C)(C)C)C2)n1` (relative stereo): in the data set on Micrococcus luteus, the “diameter of the inhibition zone (DIZ)” value is more than 14 mm. The Activity result in the data set with PC-3, in the data set on MCF7 and in the data set on HeLa was “Non-toxic” in each case.
With `Cc1cccc(N2OC3C=CC2CC3)n1` (racemic), in the data set with Micrococcus luteus, the “diameter of the inhibition zone (DIZ)” value is on record as “<=14 mm”. The Activity result in the data set on PC-3, with MCF7 and in the data set with HeLa was “Non-toxic” each time.
In the case of `CO[C@@H]1C=C[C@@H](N(O)C(=O)OC(C)(C)C)C1` (racemic), the “diameter of the inhibition zone (DIZ)” value in the data set with Micrococcus luteus is on record as “<=14 mm”. Moreover, the Activity entry with PC-3, in the data set on MCF7 and in the data set on HeLa was “Non-toxic” throughout.
With `O=C(NO)c1ccccc1` [BENZOHYDROXAMATE], in the data set with Micrococcus luteus, the “diameter of the inhibition zone (DIZ)” value was “<=14 mm”. For the same compound, the Activity entry with PC-3, in the data set with MCF7 and with HeLa was “Non-toxic” in each case.
For `Clc1ccc(N2OC3C=CC2C3)nc1` (racemic), the “diameter of the inhibition zone (DIZ)” value with Micrococcus luteus was “<=14 mm”. Moreover, the Activity result with PC-3, in the data set with MCF7 and with HeLa was “Non-toxic” in each case.
Turning to `Cc1cc(N2OC3C=CC2C3)no1` (racemic), the “diameter of the inhibition zone (DIZ)” value in the data set on Micrococcus luteus is given as “<=14 mm”. For the same compound, the Activity entry with PC-3, in the data set on MCF7 and with HeLa was “Non-toxic” throughout.
`Cc1cccc(N(O)[C@@H]2CCC=C[C@H]2OC(C)(C)C)n1` (racemic): the “diameter of the inhibition zone (DIZ)” value in the data set on Micrococcus luteus is given as more than 14 mm. Moreover, the Activity result in the data set on PC-3, with MCF7 and with HeLa was “Non-toxic” each time.
Consider `C=CCN(OCc1ccc(OC)cc1)c1ccccn1`, for which, in the data set on Micrococcus luteus, the “diameter of the inhibition zone (DIZ)” value is recorded as “<=14 mm”. Further, the Activity entry in the data set with PC-3, in the data set with MCF7 and in the data set with HeLa was “Non-toxic” each time.
On to `CC(C)O[C@@H]1C=CCC[C@H]1N(O)c1ccc(Br)cn1` (racemic), for which the “diameter of the inhibition zone (DIZ)” value with Micrococcus luteus was more than 14 mm. Besides, the Activity entry in the data set on PC-3, in the data set on MCF7 and in the data set with HeLa was “Non-toxic” throughout.
For `CCCN(OCc1ccc(OC)cc1)c1ccccn1`, the “diameter of the inhibition zone (DIZ)” value in the data set on Micrococcus luteus was “<=14 mm”. For the same compound, the Activity entry in the data set on PC-3, with MCF7 and in the data set with HeLa was “Non-toxic” each time.

Values taken from ChEMBL document CHEMBL1914331, “N-O chemistry for antibiotics: discovery of N-alkyl-N-(pyridin-2-yl)hydroxylamine scaffolds as selective antibacterial agents using nitroso Diels-Alder and ene chemistry” (J Med Chem, 2011).
